The values that follow come from article PMC3259211 (Journal of Controlled Release, 2011).

By IC50 is commonly meant the concentration that gives 50% inhibition.

One test has as its system white blood cells (WBCs). Nature of the test: Mobilization of white blood cells to peripheral blood. Particulars: 50 µg per mouse s.c., 2 h; in words. Format: in vivo, mice. An outline of the steps:
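Normal mice received 50 µg test peptide s.c. in 200 µL; untreated mice were controls. Heart blood was taken under anaesthesia at 30 min, 1 h and 2 h. 100 µL blood was RBC-lysed, blocked 10 min on ice with 2% rat and 2% mouse serum, and stained for CD45.2, CD3, B220, CD11b, Gr-1 and F4/80. Cells were counted by flow cytometry with counting beads, WBCs gated as CD45.2⁺. Groups had ≥3 mice; two experiments.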

Another test has as its system progenitor cells. Nature of the test: Mouse progenitor colony assay. The following applies: 50 µg, post injection; in words. It is filed as in vivo, mice. The method, boiled down: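 Mice were injected s.c. with 50 µg peptide; untreated mice were controls. 150 µL blood per mouse was plated in 3 mL MethoCult GF. Colonies were counted by inverted microscope 14 days after plating. Each group had ≥3 mice, assayed in duplicate per mouse.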

In the next test the target is CXCR4 (Homo sapiens, UniProt P61073). The following applies: read-out: IC50 (binding to CXCR4); reported for T140; ref [26]; cited from earlier work.
Sequence of CXCR4 (P61073 whole entry): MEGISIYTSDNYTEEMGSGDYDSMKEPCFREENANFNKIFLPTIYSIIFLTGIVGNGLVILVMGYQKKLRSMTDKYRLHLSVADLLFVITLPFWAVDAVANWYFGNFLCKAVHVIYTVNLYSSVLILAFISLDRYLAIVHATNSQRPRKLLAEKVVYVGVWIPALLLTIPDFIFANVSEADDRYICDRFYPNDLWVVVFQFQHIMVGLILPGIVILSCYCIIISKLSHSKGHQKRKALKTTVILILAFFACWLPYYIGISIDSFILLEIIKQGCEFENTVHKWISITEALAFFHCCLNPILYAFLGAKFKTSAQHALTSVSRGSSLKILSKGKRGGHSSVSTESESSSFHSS
The test system of a further test is stem cells. The following applies: mice; ref [12]; cited from earlier work.
The subject of test [1] is Jurkat cells (CXCL12-induced migration). Particulars: Jurkat T-cells; ref [30]; cited from earlier work.

As to 4-F-benzoyl-TN14003 [T140], in the test on white blood cells (WBCs), the “time course of WBC numbers in the blood” value is recorded as “remained relatively stable after 2 h”. For the same substance, the “time course of progenitors in the blood” value in the test with progenitor cells is “increased steadily and remained substantially elevated between 2 and 4 h post injection”. The concentration for half-maximal inhibition (IC50) on CXCR4 is 2.5 nM. In the test with stem cells, the “in vivo mobilization of stem cells from the bone marrow” value is “induces in vivo mobilization of stem cells from the bone marrow, which is additive in effect with G-CSF treatment”.
On to “CXCL12: natural human ligand of CXCR4, chemokine CXCL12/SDF-1”, for which the “lowest concentration that induces maximal migration” value in test [1] was 100 ng/mL.
